Results reported in ChEMBL document CHEMBL3352511, “Pyrrole-3-carboxamides as potent and selective JAK2 inhibitors” (Bioorg Med Chem, 2014).
Converted amounts (≈) assume the structure as drawn. The source made the active and inactive calls. The rule behind the calls is not given here.

Assays:
[1] = molecular target: T1, Serine/threonine-protein kinase TAO1 (Homo sapiens) (UniProt Q7L7X3); assay: Inhibition of human TAOK1 at 0.1 uM
T1 sequence (whole entry): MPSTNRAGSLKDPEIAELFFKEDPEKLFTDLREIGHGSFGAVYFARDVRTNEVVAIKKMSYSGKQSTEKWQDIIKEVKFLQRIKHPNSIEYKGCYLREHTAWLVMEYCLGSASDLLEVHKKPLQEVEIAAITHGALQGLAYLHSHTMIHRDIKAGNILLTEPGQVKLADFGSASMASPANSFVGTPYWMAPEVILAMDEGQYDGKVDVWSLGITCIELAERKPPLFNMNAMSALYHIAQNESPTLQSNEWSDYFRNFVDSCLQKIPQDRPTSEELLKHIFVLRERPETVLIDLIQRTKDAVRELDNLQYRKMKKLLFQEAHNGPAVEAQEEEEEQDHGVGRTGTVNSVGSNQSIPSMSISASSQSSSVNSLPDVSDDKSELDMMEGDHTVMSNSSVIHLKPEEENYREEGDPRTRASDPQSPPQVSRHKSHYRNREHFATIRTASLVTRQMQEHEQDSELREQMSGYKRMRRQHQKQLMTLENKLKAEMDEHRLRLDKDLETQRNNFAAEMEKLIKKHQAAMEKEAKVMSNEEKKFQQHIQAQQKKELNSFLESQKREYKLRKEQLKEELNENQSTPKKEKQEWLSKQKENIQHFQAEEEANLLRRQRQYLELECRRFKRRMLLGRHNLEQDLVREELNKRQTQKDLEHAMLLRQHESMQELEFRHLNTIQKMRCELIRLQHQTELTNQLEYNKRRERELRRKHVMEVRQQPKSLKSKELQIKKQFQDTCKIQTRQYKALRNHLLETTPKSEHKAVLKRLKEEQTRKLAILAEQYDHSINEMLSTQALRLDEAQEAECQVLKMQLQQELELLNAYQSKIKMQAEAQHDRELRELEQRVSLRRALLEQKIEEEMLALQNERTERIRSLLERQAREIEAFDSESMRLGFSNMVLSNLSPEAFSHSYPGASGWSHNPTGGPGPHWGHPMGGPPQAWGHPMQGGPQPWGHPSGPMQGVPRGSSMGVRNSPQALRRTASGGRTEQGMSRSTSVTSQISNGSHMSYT
Procedure, shortened: (§1)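 KINOMEscan active-site-directed competition binding panel of 442 human kinases, compound tested at 0.1 µM. Primary screen results expressed as % Ctrl, where lower values mean stronger binding.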

[2] = Cmax in Balb nu/nu mouse at 10 mg/kg, po; format: ADME, organism-based; set-up: dose 10 mg/kg, route oral; settings: in vivo
Procedure, shortened: (§2)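 Overnight-fasted male Nu/Nu mice, single oral dose in 0.5% methocel, three mice. Saphenous vein blood taken at predose, 0.083, 0.5, 1, 6 and 24 h. Plasma obtained by centrifugation at 10,000g, 3 min, 4 °C, stored at -80 °C, then analysed by LC/MS/MS.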

[3] = molecular target: Dual specificity tyrosine-phosphorylation-regulated kinase 1B (Homo sapiens) (UniProt Q9Y463); assay: Inhibition of human DYRK1B at 0.1 uM; procedure, shortened: as §1
Chain of Dual specificity tyrosine-phosphorylation-regulated kinase 1B (Homo sapiens) (Q9Y463 whole entry, looked up): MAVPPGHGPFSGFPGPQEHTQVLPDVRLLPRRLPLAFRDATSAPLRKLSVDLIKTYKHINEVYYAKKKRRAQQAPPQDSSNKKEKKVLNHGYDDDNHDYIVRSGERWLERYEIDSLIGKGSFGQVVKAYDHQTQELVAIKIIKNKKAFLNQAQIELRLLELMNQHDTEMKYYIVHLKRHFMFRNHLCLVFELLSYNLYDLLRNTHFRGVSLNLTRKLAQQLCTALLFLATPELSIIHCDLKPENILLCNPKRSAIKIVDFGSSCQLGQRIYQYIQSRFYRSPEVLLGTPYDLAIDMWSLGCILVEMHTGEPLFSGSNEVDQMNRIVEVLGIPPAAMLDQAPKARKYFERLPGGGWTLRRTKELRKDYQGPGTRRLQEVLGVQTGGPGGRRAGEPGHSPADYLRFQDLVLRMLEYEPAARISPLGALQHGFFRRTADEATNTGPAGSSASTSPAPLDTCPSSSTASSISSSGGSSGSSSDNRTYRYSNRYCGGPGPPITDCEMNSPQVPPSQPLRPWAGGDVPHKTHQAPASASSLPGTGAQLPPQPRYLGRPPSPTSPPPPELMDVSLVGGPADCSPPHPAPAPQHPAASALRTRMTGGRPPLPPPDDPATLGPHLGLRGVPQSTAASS

[4] = Antitumor activity against human SET2 cells xenografted in SCID mouse assessed as tumor growth inhibition at 15 mg/kg, po bid for 10 consecutive days; format: functional; settings: SET-2, read-out: TGI
Procedure, shortened: (§3)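 Female SCID mice, 5–6 weeks old, given 200 Rads whole-body gamma irradiation, then inoculated s.c. with 10^7 SET-2 cells. Dosing by mouth started at 100-200 mm³ tumours; controls received vehicle (0.5% methocel). Seven animals per study.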

DERL7 = assay: Effect on total STAT5 level in IL-2-activated human DERL7 cells at 0.08 to 10 uM after 2 hrs by SDS-PAGE analysis; format: functional, cell-based
Procedure, shortened: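 DERL-7 cells were kept in RPMI 1640 with 10% FBS and 20 ng/ml human IL-2, then starved 18 h. Compound was applied for 2 h, followed by IL-2 stimulation (20 ng/ml, 15 min, 37 °C). Cold-PBS-washed cells were lysed in RIPA. Lysates were resolved by SDS-PAGE and western blotted for P-STAT5 and total STAT5, with ECL detection.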

[5] = Antiproliferative activity against human DERL7 cells after 72 hrs by Cell Titer-Glo assay; format: functional, cell-based; settings: DERL7, 72 h
SET-2 [6] = assay: Inhibition of STAT5 phosphorylation in human SET2 cells xenografted in SCID mouse assessed as tumor growth inhibition at 50 mg/kg, po as single dose measured up to 12 hrs post treatment; format: functional, organism-based; set-up: dose 50 mg/kg
Procedure, shortened: (§4)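 SET-2 s.c. xenografts in irradiated female SCID mice were given one oral dose. Tumours were collected at several post-treatment times, 3 animals per time. Tumour lysates were western blotted for P-STAT5 and P-STAT3, with GAPDH as loading control.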

[7] = Antitumor activity against human SET2 cells xenografted in SCID mouse assessed as tumor growth inhibition at 30 mg/kg, po bid for 10 consecutive days; format: functional; settings: SET-2, read-out: TGI; procedure, shortened: as §3
Mus musculus = assay: Toxicity in human SET2 cells xenografted SCID mouse assessed as reversible body weight loss at 15 mg/kg, po bid for 10 consecutive days; format: organism-based; set-up: dose 15 mg/kg, route oral; settings: in vivo
Procedure, shortened: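 SET-2 xenografts (10^7 cells s.c.) in irradiated female SCID mice, seven per study, dosed orally from 100-200 mm³ tumours, with 0.5% methocel vehicle controls. Body weight loss recorded at end of treatment.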

SET-2 [8] = assay: Effect on total STAT5 level in human SET2 cells at 0.08 to 10 uM after 2 hrs by SDS-PAGE analysis; format: functional, cell-based
Procedure, shortened: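 SET-2 cells were grown in RPMI 1640 with 10% FBS at 37 °C, 5% CO₂, and exposed to compound or DMSO for 2 h at 37 °C. Cells were washed in cold PBS and lysed in RIPA buffer. Equal lysate amounts went through SDS-PAGE and nitrocellulose transfer, then 5% milk/TBST blocking and overnight 4 °C probing for total STAT3/STAT5 and phospho-STAT, with ECL detection.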

[9] = Cmax in Balb nu/nu mouse at 10 mg/kg, iv; format: ADME, organism-based; set-up: dose 10 mg/kg, route intravenous; settings: in vivo
Procedure, shortened: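 Overnight-fasted male Nu/Nu mice, single intravenous dose in 10% Tween 80 in 5% dextrose, three mice. Saphenous vein blood taken at predose, 0.083, 0.5, 1, 6 and 24 h. Plasma obtained by centrifugation at 10,000g, 3 min, 4 °C, stored at -80 °C, then analysed by LC/MS/MS.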

[10] = Oral bioavailability in Balb nu/nu mouse at 10 mg/kg; format: ADME, organism-based; settings: in vivo; procedure, shortened: as §2
[11] = molecular target: Dual specificity protein kinase CLK4 (Homo sapiens) (UniProt Q9HAZ1); assay: Inhibition of human CLK4 at 0.1 uM; procedure, shortened: as §1
Chain of Dual specificity protein kinase CLK4 (Homo sapiens) (Q9HAZ1 whole entry, looked up): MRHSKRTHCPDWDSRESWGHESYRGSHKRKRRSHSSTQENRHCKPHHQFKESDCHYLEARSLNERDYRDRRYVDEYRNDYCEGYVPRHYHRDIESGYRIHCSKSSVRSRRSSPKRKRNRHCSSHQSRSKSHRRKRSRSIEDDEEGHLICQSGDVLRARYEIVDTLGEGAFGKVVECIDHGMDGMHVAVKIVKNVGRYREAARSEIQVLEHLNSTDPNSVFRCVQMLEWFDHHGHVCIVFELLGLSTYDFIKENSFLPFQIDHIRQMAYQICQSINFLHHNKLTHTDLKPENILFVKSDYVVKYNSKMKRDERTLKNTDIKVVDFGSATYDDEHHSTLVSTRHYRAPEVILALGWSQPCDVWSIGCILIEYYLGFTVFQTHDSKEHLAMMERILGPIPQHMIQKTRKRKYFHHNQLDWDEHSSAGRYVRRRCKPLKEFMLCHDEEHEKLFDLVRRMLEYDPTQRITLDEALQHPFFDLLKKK

[12] = molecular target: Dual specificity tyrosine-phosphorylation-regulated kinase 1A (Homo sapiens) (UniProt Q13627); assay: Inhibition of human DYRK1A at 0.1 uM; procedure, shortened: as §1
SET-2 [13] = assay: Inhibition of STAT3 phosphorylation in human SET2 cells xenografted in SCID mouse assessed as tumor growth inhibition at 30 mg/kg, po as single dose measured at 1 to 3 hrs post treatment; format: functional, organism-based; set-up: dose 30 mg/kg; procedure, shortened: as §4
[14] = molecular target: Tyrosine-protein kinase JAK2 (Homo sapiens, UniProt O60674, V617F)
Chain of Tyrosine-protein kinase JAK2 (O60674 whole entry V617F): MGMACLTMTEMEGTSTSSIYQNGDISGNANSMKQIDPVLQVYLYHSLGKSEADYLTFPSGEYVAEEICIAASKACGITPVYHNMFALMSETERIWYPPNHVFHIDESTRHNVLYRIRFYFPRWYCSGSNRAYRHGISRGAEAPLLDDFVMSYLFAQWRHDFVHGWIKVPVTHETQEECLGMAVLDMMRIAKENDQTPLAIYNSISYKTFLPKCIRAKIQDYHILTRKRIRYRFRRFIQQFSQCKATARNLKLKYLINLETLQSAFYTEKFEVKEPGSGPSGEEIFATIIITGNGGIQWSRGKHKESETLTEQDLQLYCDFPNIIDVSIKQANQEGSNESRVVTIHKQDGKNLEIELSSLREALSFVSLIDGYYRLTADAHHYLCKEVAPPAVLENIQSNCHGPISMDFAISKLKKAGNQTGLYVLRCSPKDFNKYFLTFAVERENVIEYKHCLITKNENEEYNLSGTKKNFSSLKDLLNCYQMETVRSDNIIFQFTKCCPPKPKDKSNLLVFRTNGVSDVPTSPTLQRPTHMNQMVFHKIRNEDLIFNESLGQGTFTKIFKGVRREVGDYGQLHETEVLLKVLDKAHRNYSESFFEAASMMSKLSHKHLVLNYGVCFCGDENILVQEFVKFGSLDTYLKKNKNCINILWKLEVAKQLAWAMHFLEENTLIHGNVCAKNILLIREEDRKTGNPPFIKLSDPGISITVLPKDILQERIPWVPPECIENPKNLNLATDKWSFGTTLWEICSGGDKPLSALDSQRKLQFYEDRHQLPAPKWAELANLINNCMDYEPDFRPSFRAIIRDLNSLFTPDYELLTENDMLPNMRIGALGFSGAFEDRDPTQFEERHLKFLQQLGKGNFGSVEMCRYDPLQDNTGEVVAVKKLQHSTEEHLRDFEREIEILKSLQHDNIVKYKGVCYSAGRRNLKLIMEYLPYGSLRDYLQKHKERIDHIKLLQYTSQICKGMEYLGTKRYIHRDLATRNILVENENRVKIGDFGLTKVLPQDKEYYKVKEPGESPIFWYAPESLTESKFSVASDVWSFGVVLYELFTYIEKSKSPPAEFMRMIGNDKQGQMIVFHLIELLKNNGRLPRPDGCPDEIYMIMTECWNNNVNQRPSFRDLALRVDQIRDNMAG

[15] = Solubility of the compound in buffer at pH7; format: physicochemical; settings: pH 7

NC(=O)c1cc(-c2ccnc(N)n2)[nH]c1-c1cc(C(F)(F)F)ccc1Cl
inhibition [1]: 1% | Cmax [2]: 4.2 µM | inhibition [3]: 1% | inhibition in vivo at 15 mg/kg [4]: 50% | Activity (DERL7): inactive | IC50 [5]: 1880 nM | inhibition (SET-2 [6]): Active | inhibition in vivo at 30 mg/kg [7]: 71% | Activity (Mus musculus): 2% | Activity (SET-2 [8]): inactive | Cmax [9]: 17.6 µM | bioavailability [10]: 31% | inhibition [11]: 1% | inhibition [12]: 1% | inhibition (SET-2 [13]): Active | IC50 [14]: 480 nM | solubility [15]: 159 µM (≈ 60.7 µg/mL)
